NadD inh: inhibitors of S. aureus NadD, primary screen, biochemical, colorimetric, uHTS | 360,000 tested, 0.78% active | inhibition, % at 20 µM | AID 602399, 2012 | Nicotinate-nucleotide adenylyltransferase NadD (Staphylococcus aureus N315) | purified NadD enzyme, colorimetric absorbance read-out; in the data active = inhibition above about 26%
PP5 primary: PP5 phosphatase inhibitors, primary screen, biochemical, fluorescence; purified PP5c, OMFP substrate fluorescence; inhibition, % at 6.7 µM; 320,000 tested, 0.18% active;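 active = inhibition above the campaign's mean inhibition across all tested compounds plus 3 SD, cut at about 9.5% in these data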;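 note: 0% = DMSO only and 100% = 100 µM cantharidin control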
Myeloid diff 2: induction of myeloid progenitor differentiation, primary screen, cell-based, flow cytometry, MLPCN library. ER-HoxA9 myeloid progenitors, lysozyme-GFP differentiation. calls only at 10 µM. 360,000 tested, 1% active;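 active = normalized GFP-positive differentiation at or above the plate's own cutoff, the solvent-only control mean plus 3 SD; inconclusive = no clear call, values can overlap the other calls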;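 note: cells exposed to compound for four days before flow analysis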
CTSL1 counter: Fasciola hepatica cathepsin L1 inhibitors, primary screen, counter-screen for PFM18AAP inhibitor project, biochemical, QFRET, fluorogenic peptide substrate; inhibition, % at 5.96 µM; recombinant F. hepatica cathepsin L1, Z-Leu-Arg-MCA fluorescence; 300,000 tested, 0.49% active;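 active = inhibition above the mean of all tested compounds plus 3 SD, set per screening campaign, cut at about 17% in these data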;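 note: 0% = plate median of test compound wells and 100% = 1 µM Z-Phe-Ala-diazomethylketone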
HCV core dimer: inhibitors of HCV core protein dimerization, primary screen, biochemical, TR-FRET, high-throughput | inhibition, % at 5 µM | 300,000 tested, 0.33% active | TR-FRET GST/Flag-core106 dimerization, 1536-well;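 active = inhibition above the mean of all tested compounds plus 3 SD, set per screening campaign, cut at about 45% in these data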
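Assay system: GST-tagged and Flag-tagged HCV core protein residues 1-106 / Times: compound-protein-antibody incubation 4 h at 22.5 °C / Signal: time-resolved FRET, ex 340 nm, em 617 and 671 nm / Evaluation: % inhibition based on acceptor/donor emission ratio / Benchmarks: wells lacking GST-core106 and wells with excess unlabelled core106 / Repeats: singlicate, one well per compound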
PP1 inh: PP1-alpha phosphatase inhibitors, primary screen, counter-screen for PP5 inhibitor project, biochemical, fluorescence, OMFP substrate, single point. purified PP1alpha. Serine/threonine-protein phosphatase PP1-alpha catalytic subunit (Homo sapiens), P62136. AID 2235, 2010. inhibition, % at 6.7 µM. 320,000 tested, 0.9% active;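 active = inhibition above the mean inhibition of all tested compounds plus 3 SD, computed separately for each screening campaign, cut at about 15% in these data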
Target sequence (P62136 whole entry, looked up): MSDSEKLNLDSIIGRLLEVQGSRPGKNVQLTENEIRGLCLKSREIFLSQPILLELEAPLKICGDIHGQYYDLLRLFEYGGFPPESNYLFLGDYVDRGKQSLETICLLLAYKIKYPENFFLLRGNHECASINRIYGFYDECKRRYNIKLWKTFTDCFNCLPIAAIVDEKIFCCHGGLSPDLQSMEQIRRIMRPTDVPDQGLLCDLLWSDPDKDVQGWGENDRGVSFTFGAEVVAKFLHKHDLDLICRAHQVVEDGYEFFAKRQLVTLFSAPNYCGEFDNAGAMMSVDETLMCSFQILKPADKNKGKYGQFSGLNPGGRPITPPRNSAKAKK
PP5 inh confirm: PP5 phosphatase inhibitors, confirmation, biochemical, fluorescence, human; shares compounds with PP5 primary; inhibition, % at 6.7 µM; AID 2331, 2010; 460 tested, 22% active; Purified PP5, fluorogenic phosphatase substrate; in the data active = inhibition above about 9.5%
PP1 inh counter: PP1 phosphatase inhibitors, counter-screen for PP5 inhibitor project, biochemical, fluorescence, triplicate. shares compounds with PP5 primary. PP1 enzyme, fluorescent phosphatase substrate. inhibition, % at 6.7 µM. 460 tested, 4% active. AID 2355, 2010; in the data active = inhibition above about 16%
PP1 confirm: PP1 phosphatase inhibitors, confirmation, biochemical, fluorescence, OMFP substrate, triplicate | AID 2358, 2010 | shares compounds with PP1 inh | 1,900 tested, 52% active | purified PP1alpha | inhibition, % at 6.7 µM;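 active = mean PP1 inhibition above a set limit taken from the earlier primary screen, cut at about 15% in these data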
PP5 inh counter: PP5 phosphatase inhibition by PP1 hits, confirmation, counter-screen for PP1 inhibitor project, biochemical, fluorescence, triplicate; 1,900 tested, 4% active; inhibition, % at 6.7 µM; purified PP5c, OMFP fluorescence; shares compounds with PP1 inh;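 active = mean PP5 inhibition over triplicate wells above about 9.5% taken from the earlier PP1 screen, limit read from the data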
NadD inh conf: inhibitors of S. aureus NadD, confirmation, biochemical, colorimetric, single concentration; 2,000 tested, 13% active; shares compounds with NadD inh; purified S. aureus NadD, colorimetric enzyme assay; AID 624309, 2012; inhibition, % at 20 µM; in the data active = inhibition mostly above about 42%, no sharp cut-off; inactive = mostly below about 42%
Myeloid diff: inducers of myeloid progenitor differentiation, confirmation, cell-based, GFP/Mac1 flow cytometry, cherry pick 01; shares compounds with Myeloid diff 2; ER-HoxA9 myeloid progenitors, GFP/Mac1 double-positive flow; calls only; 2,300 tested, 2% active; AID 651706, 2012;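 active = share of green or green-and-red cells above 9 and 9% in run 1 or 4 and 3% in run 2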
GFP autofluor: flagged as fluorescent in myeloid differentiation counter-screen. shares compounds with Myeloid diff 2. AID 651707. fluorescence response, % (concentration not given with the values). 2,300 tested, 7.4% active. ER-HoxA9 myeloid progenitors, no estrogen, GFP autofluorescence flow cytometry; vehicle wells 0%, positive control 100%;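 active = over 5% cells positive for green fluorescent reporter, or over 2% positive for both it and APC stain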;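 note: range taken on the double positive population between DMSO and positive control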
The depositor's hits bear a star; i = inactive; ? = inconclusive; · = no result given; + = active, no number. In the library only some 3.1% were active in any assay of this set; here they are far more common.

SMILES | NadD inh | PP5 primary | Myeloid diff 2 | CTSL1 counter | HCV core dimer | PP1 inh | PP1 confirm | PP5 inh counter | others
Cc1ccc(C)c(-c2nnc(NC(=O)COc3ccccc3)o2)c1 | 4.3 | -0.3 | i | -1.4 | 3.9 | 21.8* | 20.9* | -2.4
Cn1c(N)c(C(=O)CNC2CCCCC2)c(=O)n(C)c1=O | -1.7 | 1.4 | i | -1.6 | 4.4 | 4.0 | · | ·
Cn1c(N)c(C(=O)COC(=O)c2cc(-c3ccccc3)nc3ccccc23)c(=O)n(Cc2ccccc2)c1=O | 29.4* | 0.3 | i | -0.8 | -31.7 | 1.2 | · | · | NadD inh conf=4.4
CCNC(=O)C1(C)CCCN(C(=O)c2cc(OC)ccc2Br)C1 (stereo not given) | 2.0 | · | i | · | · | · | · | ·
COc1cccc(/C=N/NC(=O)C(=O)Nc2ccccc2OC(F)(F)C(F)F)c1O | 17.2 | 1.9 | + | 3.2 | 1.9 | 19.6* | 27.1* | -3.3
Cc1ccc(S(=O)(=O)c2c(N)n(NC(=O)c3ccccc3C)c3nc4ccccc4nc23)cc1 | 19.9 | 2.0 | i | 2.6 | 13.8 | 2.8 | · | ·
COc1ccc(Br)cc1/C=N/NC(=O)c1nc(-c2ccccc2)n2c1CCCCC2 | 39.2* | 4.6 | i | -0.2 | 8.0 | -2.9 | · | · | NadD inh conf=12.6
O=C(O)COc1ccc(C(=O)Cc2ccc3c(c2)OCCCO3)c(O)c1 | 3.5 | 1.0 | i | 3.6 | 2.4 | -0.7 | · | · | Myeloid diff=i;GFP autofluor=0.2
COc1cccc(C(=O)NNS(=O)(=O)c2ccccc2)c1 | -2.9 | · | i | · | · | · | · | ·
O=C(O)[C@@H](c1ccccc1)N1Cc2ccccc2C1=O | 6.6 | 2.5 | i | 1.1 | 2.2 | 24.1* | 35.2* | -5.2
COc1ccc2c(c1)CCC(C)N2S(=O)(=O)c1ccc(C2CNC(=O)C2)cc1 (stereo not given) | -0.9 | 2.5 | · | -2.8 | 1.1 | -5.0 | · | · | Myeloid diff=i;GFP autofluor=0.0
O=C(c1ccc(=O)[nH]c1)N(Cc1cccs1)C1(C(=O)NC2CCCC2)CCCCC1 | -6.3 | -0.6 | i | 0.1 | -1.9 | 19.3* | -4.3 | -4.7
Cc1ccc(S(=O)(=O)CCC(=O)Nc2nc(-c3ccccn3)cs2)cc1 | -3.6 | 1.6 | + | · | · | 27.2* | 40.3* | 2.4 | Myeloid diff=i;GFP autofluor=1.1
Cc1cccc(NC(=O)c2ccco2)c1C | 7.8 | 3.6 | i | -2.8 | -3.8 | 0.0 | · | · | Myeloid diff=i;GFP autofluor=0.0
CC(=O)c1cccc(-c2ccc3c(=O)[nH]c(Nc4ccccc4)cc3c2)c1 | 35.0* | 9.7* | i | 85.3* | 22.3 | 13.4 | · | · | PP5 inh confirm=29.4*;PP1 inh counter=20.9*;NadD inh conf=23.0
Cc1ccc2oc(=O)c3cnn(CC(=O)N4CCCc5ccccc54)c3c2c1 | -5.0 | -7.6 | i | 8.6 | -7.8 | -1.0 | · | · | Myeloid diff=i;GFP autofluor=0.2
Nc1nc(Nc2cccc(F)c2)nc(NCc2ccco2)c1[N+](=O)[O-] | 2.3 | 10.6* | i | 6.8 | -0.6 | 2.6 | · | · | PP5 inh confirm=2.7;PP1 inh counter=4.6
CCOC(=O)N1C(=O)NC(=O)C1c1ccc(Cl)cc1 (stereo not given) | 0.3 | · | i | · | · | · | · | ·
COc1ccc(CNc2nc(NCc3ccc(OC)cc3)c3[nH]cnc3n2)cc1 | -2.1 | 3.4 | i | -2.0 | -7.6 | 17.9* | 5.6 | 11.2*
CC1C=CC=CC=CC=CC=CC=CC=CC(OC2OC(C)C(O)C(N)C2O)CC2OC(O)(CC(O)CC(O)C(O)CCC(O)CC(O)CC(=O)OC(C)C(C)C1O)CC(O)C2C(=O)O (stereo not given) | -0.6 | · | · | · | · | · | · | ·
COc1ccc(N(CC(=O)Nc2cc(OC)ccc2OC)S(C)(=O)=O)cc1 | -2.3 | 4.6 | i | -5.0 | 5.5 | -3.6 | · | · | Myeloid diff=i;GFP autofluor=0.2
O=C1C(O)=C(O)C(=O)c2ccccc21 | -1.0 | 13.2* | i | 61.2* | -30.2 | 6.0 | · | · | PP5 inh confirm=14.2*;PP1 inh counter=28.0*;Myeloid diff=i;GFP autofluor=0.3
CN(Cc1ccccc1)C(=O)c1ccc(NC(=O)Cc2cccc(NC(=O)C3CCCN(C(=O)C4CCCCC4)C3)c2)cc1 (stereo not given) | 13.8 | 0.6 | i | · | · | 7.3 | · | · | Myeloid diff=i;GFP autofluor=0.0
C[C@@H]1CN([C@H](C)CO)C(=O)CCCn2nncc2CO[C@@H]1CN(C)C(=O)c1cc(-c2ccccc2)on1 | -3.0 | · | i | · | · | · | · | ·
O=c1cc(CSc2nc(NCc3ccc(Cl)cc3)c3ccccc3n2)nc2ccc(Cl)cn12 | 32.8* | · | i | · | · | · | · | · | NadD inh conf=14.8
CSc1nnc(N2C(=O)C(O)=C(C(=O)c3ccc(C)o3)C2c2ccc(C)cc2)s1 (stereo not given) | 15.1 | 1.8 | + | -5.4 | -7.1 | 29.7* | 24.5* | -2.1 | Myeloid diff=i;GFP autofluor=0.0
Cc1ccc(S(=O)(=O)N2CCOCC2)cc1NC(=O)COC(=O)CSc1ccc(Br)cc1C | -5.8 | 10.5* | i | -4.6 | 1.6 | 0.6 | · | · | PP5 inh confirm=0.5;PP1 inh counter=6.3
COc1cccc(NC(=O)CN(C)CC(=O)Nc2ccc3c(c2)OCO3)c1 | -2.5 | · | i | · | · | · | · | ·
CC(C)C[C@@H](CN1CCC[C@H]1CN1C(=O)C(=O)NC[C@@H]1Cc1ccccc1)N1C[C@H](Cc2ccc(O)cc2)N(CC2CCCCCC2)C(=O)C1=O | 40.5* | · | i | · | · | · | · | · | NadD inh conf=32.9
COc1ccc(N2CCN(c3ccc(N4C(=O)COCC4=O)cc3[N+](=O)[O-])CC2)cc1 | -1.8 | 1.9 | i | -2.2 | -2.4 | -3.8 | · | · | Myeloid diff=i;GFP autofluor=0.2
